Reference: ChEMBL document CHEMBL1671797, “Lipophilic derivatives of leu-enkephalinamide: in vitro permeability, stability and in vivo nasal delivery” (Bioorg Med Chem, 2011)
Non-standard residues stand in square brackets, D forms with d. Residues, ends and D or L forms follow the SMILES beside them. Gly(decyl) = CCCCCCCCCC[C@H](N)C(=O)O; Aoc(2) = CCCCCC[C@H](N)C(=O)O

Tests used:
[1] = Stability of the compound in human Caco2 cell homogenate assessed as half life by LC-MS/MS analysis; format: ADME, Colon; conditions: Caco-2 cell homogenate
Procedure, shortened: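 Confluent Caco-2 cells (21–28 days) rinsed, sonicated, spun 2000 rpm 5 min; supernatant adjusted to 0.5 mg/mL protein. Homogenate mixed 1:1 with 200 µM compound in HBSS/HEPES. Sampled at 5–120 min, quenched with TFA-acidified water (pH 1–2). Endomorphin-1 run as enzyme-activity control. t1/2 by one-phase decay fit; 4 wells, ≥3 independent experiments.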

[2] = Drug level in Sprague-Dawley rat olfactory bulb at 1 mg/kg, intranasal after 10 mins by LC-MS/MS analysis; format: ADME, organism-based; parameters: dose 1 mg/kg; conditions: inhaled or intranasal, read-out: Drug uptake
Procedure, shortened: (§1)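 Male Sprague–Dawley rats (450–530 g, n = 4; 2 PBS controls) under xylazine/tiletamine–zolazepam anaesthesia. Dose given as 50 µL suspension in PBS pH 7.4 through a tube inserted 15 mm into the nasal cavity. CO2 euthanasia at 10 min. Tissues and blood homogenised or diluted in cold PBS, sonicated, acetonitrile-precipitated. Quantified against standards made in brain-homogenate matrix.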

[3] = system: Plasma; assay: Stability of the compound in human plasma assessed as degradation by HPLC analysis; format: ADME, cell-free
Procedure, shortened: (§2)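 Compound at 1 mg/mL in PBS mixed 1:1 with human plasma from healthy volunteers at 37 °C. Aliquots taken at set times, put on ice, proteins precipitated with acetonitrile, spun 10,000 rpm 10 min. Supernatant run on C18 RP-HPLC (water/acetonitrile/TFA gradient), detection at 214 nm. Percent of initial peptide remaining plotted against time.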

[4] = Drug level in Sprague-Dawley rat brain at 1 mg/kg, intranasal after 10 mins by LC-MS/MS analysis; format: ADME, organism-based; parameters: dose 1 mg/kg; conditions: inhaled or intranasal, read-out: Drug uptake; procedure, shortened: as §1
[5] = Apparent permeability across human Caco2 cells by LC-MS/MS analysis; format: ADME, cell-based; conditions: Caco-2
Procedure, shortened: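 Caco-2 cells (passage 25–35, DMEM with 10% FBS, 1% NEAA) grown 21–28 days on 0.4 µm polycarbonate Transwell inserts; TEER 2.5–5 kΩ/cm2 before use. Rinsed with EDTA/DPBS then HBSS/25 mM HEPES pH 7.4, equilibrated 30 min at 37 °C. 200 µM apical dose; basolateral sampling at 30, 90, 120, 150 min. Papp from steady-state flux; 4 wells/experiment, ≥3 experiments; 14C mannitol control.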

[6] = Stability of the compound in human plasma assessed as half life by HPLC analysis; format: ADME, cell-free; procedure, shortened: as §2
[7] = Drug level in Sprague-Dawley rat blood at 1 mg/kg, intranasal after 10 mins by LC-MS/MS analysis; format: ADME, organism-based; parameters: dose 1 mg/kg; conditions: whole blood, inhaled or intranasal; procedure, shortened: as §1
[8] = system: Plasma; assay: Stability of the compound in human plasma by HPLC analysis; format: ADME, cell-free; procedure, shortened: as §2

Row | Structure (SMILES) | half-life [1] [min] | Papp [5] [×10⁻⁶ cm/s] | further results
1 | CCCCCC[C@@H](N)C(=O)N[C@@H](Cc1ccc(O)cc1)C(=O)NCC(=O)NCC(=O)N[C@@H](Cc1ccccc1)C(=O)N[C@@H](CC(C)C)C(N)=O | – | – | Stability [8]: Stable
2 | CCCCCCCCCC[C@H](NC(=O)[C@H](CC(C)C)NC(=O)[C@H](Cc1ccccc1)NC(=O)CNC(=O)CNC(=O)[C@H](Cc1ccc(O)cc1)NC(C)=O)C(N)=O (Ac-YGGFL[Gly(decyl)]-NH2) | 18.4 | – | –
3 | CCCCCC[C@H](NC(=O)[C@H](CC(C)C)NC(=O)[C@H](Cc1ccccc1)NC(=O)CNC(=O)CNC(=O)[C@@H](N)Cc1ccc(O)cc1)C(N)=O (H-YGGFL[Aoc(2)]-NH2) | 5.4 | 0.00477 | –
4 | CCCCCCCCCC[C@H](NC(=O)[C@H](CC(C)C)NC(=O)[C@H](Cc1ccccc1)NC(=O)CNC(=O)CNC(=O)[C@@H](N)Cc1ccc(O)cc1)C(N)=O (H-YGGFL[Gly(decyl)]-NH2) | 16.4 | – | –
5 | CC(C)C[C@H](NC(=O)[C@H](Cc1ccccc1)NC(=O)CNC(=O)CNC(=O)[C@@H](N)Cc1ccc(O)cc1)C(=O)O [ENKEPHALIN] | – | 0.31 | –

More lines, main results first:

Row | half-life [1] [min] | Papp [5] [×10⁻⁶ cm/s] | Structure (SMILES) | further results
6 | 31.7 | 2.51 | CCCCCC[C@H](N)C(=O)N[C@@H](Cc1ccc(O)cc1)C(=O)NCC(=O)NCC(=O)N[C@@H](Cc1ccccc1)C(=O)N[C@@H](CC(C)C)C(N)=O | concentration at 10 min [2]: 59 nM; Stability [3]: Unstable; concentration at 10 min [4]: 13.5 nM; half-life [6]: 8.9 min; concentration at 10 min [7]: 6.53 nM
7 | 13.8 | 0.763 | CCCCCC[C@H](NC(=O)[C@H](CC(C)C)NC(=O)[C@H](Cc1ccccc1)NC(=O)CNC(=O)CNC(=O)[C@H](Cc1ccc(O)cc1)NC(C)=O)C(N)=O (Ac-YGGFL[Aoc(2)]-NH2) | –
8 | 83 | 1.06 | CCCCCC[C@H](NC(C)=O)C(=O)N[C@@H](Cc1ccc(O)cc1)C(=O)NCC(=O)NCC(=O)N[C@@H](Cc1ccccc1)C(=O)N[C@@H](CC(C)C)C(N)=O (Ac-[Aoc(2)]YGGFL-NH2) | –
9 | 27 | – | CCCCCCCCCC[C@H](NC(C)=O)C(=O)N[C@@H](Cc1ccc(O)cc1)C(=O)NCC(=O)NCC(=O)N[C@@H](Cc1ccccc1)C(=O)N[C@@H](CC(C)C)C(N)=O (Ac-[Gly(decyl)]YGGFL-NH2) | –
10 | 14.7 | 2.43 | CCCCCCCCCC[C@H](N)C(=O)N[C@@H](Cc1ccc(O)cc1)C(=O)NCC(=O)NCC(=O)N[C@@H](Cc1ccccc1)C(=O)N[C@@H](CC(C)C)C(N)=O (H-[Gly(decyl)]YGGFL-NH2) | –
